Assays:
[1] = target: RAC-alpha serine/threonine-protein kinase (Homo sapiens, UniProt P31749); assay: Inhibition of AKT1
How it was run: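 AKT1 enzyme IC50 from the standard high-throughput AKT enzyme assay.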

[2] = Inhibition of AKT-mediated GSK3-beta phosphorylation in human BT474 cells by mechanistic assay; format: cell-based; conditions: BT-474
How it was run: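 Cellular mechanistic assay in BT474 cells measuring inhibition of GSK3β phosphorylation, reported as IC50.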

[3] = target: RAC-gamma serine/threonine-protein kinase (Homo sapiens, UniProt Q9Y243); assay: Inhibition of AKT3
RAC-gamma serine/threonine-protein kinase, sequence (Q9Y243 whole entry): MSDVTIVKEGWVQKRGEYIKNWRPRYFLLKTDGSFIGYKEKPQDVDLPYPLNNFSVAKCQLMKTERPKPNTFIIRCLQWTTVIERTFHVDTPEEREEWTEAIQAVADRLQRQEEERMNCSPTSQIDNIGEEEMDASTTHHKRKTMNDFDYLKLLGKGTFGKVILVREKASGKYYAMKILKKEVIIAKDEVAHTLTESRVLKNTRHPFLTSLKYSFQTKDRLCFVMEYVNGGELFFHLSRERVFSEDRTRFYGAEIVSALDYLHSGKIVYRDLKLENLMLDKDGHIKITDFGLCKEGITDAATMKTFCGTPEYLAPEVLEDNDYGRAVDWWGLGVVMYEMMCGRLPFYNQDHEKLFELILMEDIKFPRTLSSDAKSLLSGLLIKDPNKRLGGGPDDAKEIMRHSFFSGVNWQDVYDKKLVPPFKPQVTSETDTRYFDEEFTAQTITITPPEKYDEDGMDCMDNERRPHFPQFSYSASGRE

BT-474 = assay: Cytotoxicity against human BT474 cells; format: functional, cell-based
How it was run: (§1)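 Inhibition of cell proliferation, reported as IC50. AKT-sensitive lines were BT474 and LNCaP; HFF was the non-tumour-derived line.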

LNCaP = assay: Cytotoxicity against human LNCAP cells; format: functional, cell-based; how it was run: as §1
HFF = assay: Cytotoxicity against human HFF cells; format: cell-based; how it was run: as §1
[4] = Cmax in rat at 2 mg/kg, iv after 24 hrs; format: ADME, organism-based; parameters: dose 2 mg/kg, route intravenous; conditions: in vivo
How it was run: (§2)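 iv/po crossover pharmacokinetic study in conscious male rats, n = 3. Dosing was 2 mg/kg iv and 10 mg/kg po.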

[5] = Clearance in rat at 2 mg/kg, iv after 24 hrs; format: ADME, organism-based; parameters: dose 2 mg/kg, route intravenous; conditions: in vivo; how it was run: as §2
[6] = Half life in rat at 2 mg/kg, iv after 24 hrs; format: ADME, organism-based; parameters: dose 2 mg/kg, route intravenous; conditions: in vivo; how it was run: as §2
Rattus norvegicus [7] = assay: (§3) AUC (0 to t) in rat at 2 mg/kg, iv after 24 hrs; format: ADME, organism-based, Plasma; parameters: time < 24 hr, dose 2 mg/kg, route intravenous; conditions: in vivo, 24 h; how it was run: as §2
[8] = Cmax in rat at 10 mg/kg, po after 24 hrs; format: ADME, organism-based; parameters: dose 10 mg/kg, route oral; conditions: in vivo; how it was run: as §2
Rattus norvegicus [9] = assay: (§4) AUC (0 to t) in rat at 10 mg/kg, po after 24 hrs; format: ADME, organism-based, Plasma; parameters: time < 24 hr, dose 10 mg/kg, route oral; conditions: in vivo, 24 h; how it was run: as §2
Rattus norvegicus [10] = assay: (§5) Oral bioavailability in rat at 10 mg/kg after 24 hrs; format: ADME, organism-based; conditions: in vivo, 24 h; how it was run: as §2
Mus musculus = assay: Inhibition of GSK3-beta phosphorylation in human BT474 xenografted ip dosed mouse after 4 hrs administered once relative to control; format: functional, organism-based
How it was run: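 BT474 tumour-bearing xenograft mice received a single ip injection at 6.25, 12.5 or 25 mg/kg. Vehicle was 5% dextrose, pH 4.0. Tumours were harvested 4 h post-dose and pGSK3β levels compared with the vehicle group.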

[11] = target: Protein kinase C alpha type (Homo sapiens, UniProt P17252); assay: Inhibition of PKCalpha
[12] = target: Glycogen synthase kinase-3 beta (Homo sapiens, UniProt P49841); assay: Inhibition of GSK3-beta
Glycogen synthase kinase-3 beta, sequence (P49841 whole entry): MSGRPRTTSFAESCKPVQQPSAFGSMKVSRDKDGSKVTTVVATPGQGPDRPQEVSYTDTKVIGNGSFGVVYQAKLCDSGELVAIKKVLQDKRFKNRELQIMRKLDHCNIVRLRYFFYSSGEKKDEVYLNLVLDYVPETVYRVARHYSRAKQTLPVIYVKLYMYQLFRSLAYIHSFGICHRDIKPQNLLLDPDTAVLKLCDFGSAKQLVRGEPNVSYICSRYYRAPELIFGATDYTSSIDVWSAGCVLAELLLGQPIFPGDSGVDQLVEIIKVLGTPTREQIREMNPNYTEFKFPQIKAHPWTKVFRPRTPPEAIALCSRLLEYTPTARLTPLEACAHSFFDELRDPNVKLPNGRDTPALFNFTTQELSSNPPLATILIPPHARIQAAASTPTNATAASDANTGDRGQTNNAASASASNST

[13] = target: MAP kinase-activated protein kinase 2 (Homo sapiens, UniProt P49137); assay: Inhibition of MAPKAPK2
MAP kinase-activated protein kinase 2, sequence (P49137 whole entry): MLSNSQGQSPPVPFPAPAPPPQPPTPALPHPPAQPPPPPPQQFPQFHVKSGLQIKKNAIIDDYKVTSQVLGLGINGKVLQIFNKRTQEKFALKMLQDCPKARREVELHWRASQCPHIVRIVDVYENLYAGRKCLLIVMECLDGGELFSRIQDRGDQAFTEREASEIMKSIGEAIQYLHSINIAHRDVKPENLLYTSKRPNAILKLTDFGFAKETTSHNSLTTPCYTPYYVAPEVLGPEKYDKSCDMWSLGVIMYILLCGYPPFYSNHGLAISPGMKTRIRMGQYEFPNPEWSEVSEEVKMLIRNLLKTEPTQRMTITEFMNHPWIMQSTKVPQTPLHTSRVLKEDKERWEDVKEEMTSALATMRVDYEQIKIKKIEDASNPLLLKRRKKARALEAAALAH

[14] = target: Serine/threonine-protein kinase pim-1 (Homo sapiens, UniProt P11309); assay: Inhibition of PIM1
Serine/threonine-protein kinase pim-1, sequence (P11309 whole entry): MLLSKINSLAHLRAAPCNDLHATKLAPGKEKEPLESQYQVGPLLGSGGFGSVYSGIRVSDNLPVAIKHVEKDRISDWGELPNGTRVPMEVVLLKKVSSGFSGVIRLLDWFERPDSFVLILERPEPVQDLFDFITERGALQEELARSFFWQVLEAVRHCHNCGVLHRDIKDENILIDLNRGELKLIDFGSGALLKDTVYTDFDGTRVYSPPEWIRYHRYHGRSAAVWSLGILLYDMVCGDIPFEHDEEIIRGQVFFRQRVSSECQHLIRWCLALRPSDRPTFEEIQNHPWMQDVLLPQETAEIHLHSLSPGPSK

[15] = target: Epidermal growth factor receptor (Homo sapiens, UniProt P00533)
Epidermal growth factor receptor, sequence (P00533 whole entry): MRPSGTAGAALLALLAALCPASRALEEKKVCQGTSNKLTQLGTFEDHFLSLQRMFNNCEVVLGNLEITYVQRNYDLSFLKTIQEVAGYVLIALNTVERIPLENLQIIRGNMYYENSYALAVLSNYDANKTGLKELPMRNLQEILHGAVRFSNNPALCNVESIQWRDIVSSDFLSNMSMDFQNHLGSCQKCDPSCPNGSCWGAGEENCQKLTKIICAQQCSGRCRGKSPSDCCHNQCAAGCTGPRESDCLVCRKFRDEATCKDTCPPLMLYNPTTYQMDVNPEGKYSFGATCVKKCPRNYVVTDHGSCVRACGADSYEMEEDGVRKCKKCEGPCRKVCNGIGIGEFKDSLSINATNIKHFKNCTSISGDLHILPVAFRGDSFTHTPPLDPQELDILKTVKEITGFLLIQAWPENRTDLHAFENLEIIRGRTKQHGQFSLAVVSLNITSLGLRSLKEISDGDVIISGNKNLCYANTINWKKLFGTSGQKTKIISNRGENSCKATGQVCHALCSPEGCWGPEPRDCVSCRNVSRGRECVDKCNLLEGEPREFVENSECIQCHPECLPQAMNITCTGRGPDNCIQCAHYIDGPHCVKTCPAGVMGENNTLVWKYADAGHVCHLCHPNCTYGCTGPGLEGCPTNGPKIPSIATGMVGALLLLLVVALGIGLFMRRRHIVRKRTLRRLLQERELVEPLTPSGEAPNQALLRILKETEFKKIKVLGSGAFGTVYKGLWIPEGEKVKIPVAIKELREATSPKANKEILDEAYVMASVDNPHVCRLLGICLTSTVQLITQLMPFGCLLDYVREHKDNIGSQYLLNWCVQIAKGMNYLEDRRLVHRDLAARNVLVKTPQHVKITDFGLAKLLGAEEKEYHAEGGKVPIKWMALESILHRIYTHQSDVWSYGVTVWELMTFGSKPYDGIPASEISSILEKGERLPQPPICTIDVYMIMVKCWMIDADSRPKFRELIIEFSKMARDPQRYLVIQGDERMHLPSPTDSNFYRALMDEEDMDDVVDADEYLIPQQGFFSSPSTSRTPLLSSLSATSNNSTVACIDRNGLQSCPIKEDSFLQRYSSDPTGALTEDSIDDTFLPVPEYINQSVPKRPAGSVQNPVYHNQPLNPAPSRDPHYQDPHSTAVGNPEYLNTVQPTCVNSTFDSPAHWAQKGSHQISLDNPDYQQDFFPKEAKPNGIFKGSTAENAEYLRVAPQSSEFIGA

[16] = as §3; format: ADME, organism-based, Plasma; parameters: time < 24 hr, dose 2 mg/kg, route intravenous; conditions: plasma; how it was run: as §2
[17] = Half life in rat at 10 mg/kg, po after 24 hrs; format: ADME, organism-based; parameters: dose 10 mg/kg, route oral; conditions: in vivo; how it was run: as §2
[18] = as §4; format: ADME, organism-based, Plasma; parameters: time < 24 hr, dose 10 mg/kg, route oral; conditions: plasma; how it was run: as §2
[19] = as §5; format: ADME, organism-based; conditions: in vivo; how it was run: as §2

RAC-alpha serine/threonine-protein kinase, sequence (P31749 whole entry): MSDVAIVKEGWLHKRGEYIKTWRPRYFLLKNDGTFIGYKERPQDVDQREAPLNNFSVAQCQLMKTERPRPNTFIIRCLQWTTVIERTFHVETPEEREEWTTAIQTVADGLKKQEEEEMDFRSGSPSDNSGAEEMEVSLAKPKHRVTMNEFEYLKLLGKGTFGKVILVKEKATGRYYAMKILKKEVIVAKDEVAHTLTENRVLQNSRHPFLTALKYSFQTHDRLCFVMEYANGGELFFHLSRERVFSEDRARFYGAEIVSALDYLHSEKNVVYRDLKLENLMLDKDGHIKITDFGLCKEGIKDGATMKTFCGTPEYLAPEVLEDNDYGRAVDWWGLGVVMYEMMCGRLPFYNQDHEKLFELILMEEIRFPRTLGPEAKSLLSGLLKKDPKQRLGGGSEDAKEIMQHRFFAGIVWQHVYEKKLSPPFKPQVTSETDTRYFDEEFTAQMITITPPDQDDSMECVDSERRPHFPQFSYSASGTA

Structure (SMILES) | IC50 [1] | IC50 [2] | Ki [1] | IC50 [3] | IC50 (BT-474) | IC50 (LNCaP) | IC50 (HFF) | further results
NCC(CNc1ccc(-c2ccnc3[nH]ccc23)s1)c1ccccc1 (stereo unspecified) | 250 nM | > 10000 nM | – | – | – | – | – | –
CCNCC(Cc1ccccc1)NC(=O)c1cc(Br)c(-c2ccnc3[nH]ccc23)s1 (stereo unspecified) | 4 nM | 1100 nM | – | – | – | – | – | –
NC[C@H](Cc1ccccc1C(F)(F)F)NC(=O)c1cc(Br)c(-c2ccnc3[nH]ccc23)s1 | 3 nM | 50 nM | 0.05 nM | 2 nM | 60 nM | 24 nM | 730 nM | –
NCC(NC(=O)c1cc(-c2cccnc2)c(-c2ccnc3[nH]ccc23)s1)c1ccccc1 (stereo unspecified) | 63 nM | 6000 nM | – | – | – | – | – | –
NC[C@H](Cc1ccncc1)NC(=O)c1cc(Br)c(-c2ccnc3[nH]ccc23)s1 | – | 1900 nM | 2 nM | – | 2300 nM | 750 nM | 3600 nM | –
NC[C@H](CC1CCCCC1)NC(=O)c1cc(Br)c(-c2ccnc3[nH]ccc23)s1 | 1 nM | 1900 nM | 0.79 nM | 3 nM | 2600 nM | 440 nM | – | –
NC[C@H](Cc1ccc(F)cc1)NC(=O)c1cc(Br)c(-c2ccnc3[nH]ccc23)s1 | 1 nM | 180 nM | 0.06 nM | 2 nM | 500 nM | 66 nM | 490 nM | –
NCC(NCc1ccc(-c2ccnc3[nH]ccc23)s1)c1ccccc1 (stereo unspecified) | 100 nM | > 10000 nM | – | – | – | – | – | –
NCC(NC(=O)c1cc(-c2cn[nH]c2)c(-c2ccnc3[nH]ccc23)s1)c1ccccc1 (stereo unspecified) | 63 nM | 2500 nM | – | – | – | – | – | –
NC[C@H](Cc1ccc(C(F)(F)F)cc1)NC(=O)c1cc(Br)c(-c2ccnc3[nH]ccc23)s1 | 2 nM | 2000 nM | 2 nM | 3 nM | 1200 nM | 440 nM | 1300 nM | –
COc1ccc(C[C@@H](CN)NC(=O)c2cc(Br)c(-c3ccnc4[nH]ccc34)s2)cc1 | 3 nM | 1000 nM | 5 nM | 2 nM | 1900 nM | 720 nM | 890 nM | –
NCC(NC(=O)c1ccc(-c2c[nH]c3ncccc23)s1)c1ccccc1 (stereo unspecified) | 16 nM | 240 nM | – | – | – | – | – | –
NCC(NC(=O)c1cc(-c2ccnc3[nH]ccc23)cs1)c1ccccc1 (stereo unspecified) | 40 nM | 1000 nM | – | – | – | – | – | –
NCC(NC(=O)c1cc(-c2ccccc2)c(-c2ccnc3[nH]ccc23)s1)c1ccccc1 (stereo unspecified) | 50 nM | 10000 nM | – | – | – | – | – | –
NCC(NC(=O)c1cc(-c2c[nH]c3ncccc23)cs1)c1ccccc1 (stereo unspecified) | 25 nM | 1100 nM | – | – | – | – | – | –
NC[C@H](Cc1cccc(F)c1)NC(=O)c1cc(Br)c(-c2ccnc3[nH]ccc23)s1 | 1 nM | 90 nM | 0.03 nM | – | 240 nM | 18 nM | 260 nM | Activity (Mus musculus): Dose-dependent effect; IC50 [11]: 40 nM; IC50 [12]: 20000 nM; IC50 [13]: 2500 nM; IC50 [14]: 794 nM; IC50 [15]: 10000 nM
CC(C)NCC(Cc1ccccc1)NC(=O)c1cc(Br)c(-c2ccnc3[nH]ccc23)s1 (stereo unspecified) | 10 nM | 2100 nM | – | – | – | – | – | –
NCCNC(=O)c1cc(Br)c(-c2ccnc3[nH]ccc23)s1 | 158 nM | > 10000 nM | – | – | – | – | – | –
NC[C@H](Cc1cccc(C(F)(F)F)c1)NC(=O)c1cc(Br)c(-c2ccnc3[nH]ccc23)s1 | 1 nM | 170 nM | 0.1 nM | 1 nM | 60 nM | 78 nM | 530 nM | –
NCC(NC(=O)c1ccc(-c2ccnc3[nH]ccc23)s1)c1ccccc1 (stereo unspecified) | 6 nM | 190 nM | – | – | – | – | – | –

The next lines start with results.

IC50 [1] | IC50 [2] | Ki [1] | IC50 [3] | Structure (SMILES) | IC50 (BT-474) | IC50 (LNCaP) | IC50 (HFF) | further results
6 nM | 800 nM | – | – | NCC(NC(=O)c1cc(C2CC2)c(-c2ccnc3[nH]ccc23)s1)c1ccccc1 (stereo unspecified) | – | – | – | –
3 nM | 560 nM | – | – | NCC(C(=O)Nc1ccc(-c2ccnc3[nH]ccc23)s1)c1ccccc1 (stereo unspecified) | – | – | – | –
1 nM | 220 nM | – | 2 nM | NC[C@H](Cc1ccccc1F)NC(=O)c1cc(Br)c(-c2ccnc3[nH]ccc23)s1 | 120 nM | 39 nM | 260 nM | –
20 nM | 4800 nM | – | – | NCCCC(NC(=O)c1cc(Br)c(-c2ccnc3[nH]ccc23)s1)c1ccccc1 (stereo unspecified) | – | – | – | –
1 nM | 80 nM | 0.04 nM | 3 nM | NCC(Cc1ccccc1)NC(=O)c1cc(Br)c(-c2ccnc3[nH]ccc23)s1 (racemic) | 200 nM | 45 nM | 410 nM | Cmax [4]: 712 ng/mL; clearance [5]: 49 mL/min/kg; half-life [6]: 3.8 h; AUC (Rattus norvegicus [7]): 893 ng·h/mL; Cmax [8]: 248 ng/mL; AUC (Rattus norvegicus [9]): 664 ng·h/mL; F (Rattus norvegicus [10]): 38%
8 nM | 120 nM | – | – | Cc1cc(C(=O)NC(CN)c2ccccc2)sc1-c1ccnc2[nH]ccc12 (stereo unspecified) | – | – | – | –
2 nM | 260 nM | – | – | CNCC(Cc1ccccc1)NC(=O)c1cc(Br)c(-c2ccnc3[nH]ccc23)s1 (stereo unspecified) | – | – | – | –
8 nM | 1500 nM | – | – | NCCC(NC(=O)c1cc(Br)c(-c2ccnc3[nH]ccc23)s1)c1ccccc1 (stereo unspecified) | – | – | – | –
40 nM | > 10000 nM | – | – | NC(CNC(=O)c1cc(Br)c(-c2ccnc3[nH]ccc23)s1)c1ccccc1 (stereo unspecified) | – | – | – | –
20 nM | > 10000 nM | – | – | CN(C)CC(NC(=O)c1cc(Br)c(-c2ccnc3[nH]ccc23)s1)c1ccccc1 (stereo unspecified) | – | – | – | –
1 nM | 100 nM | 0.06 nM | 2 nM | NC[C@H](Cc1ccccc1)NC(=O)c1cc(Br)c(-c2ccnc3[nH]ccc23)s1 | 230 nM | 21 nM | 90 nM | –
25 nM | 4700 nM | – | – | NCC(C(=O)Nc1cc(Br)c(-c2ccnc3[nH]ccc23)s1)c1ccccc1 (stereo unspecified) | – | – | – | –
32 nM | 6000 nM | 20 nM | 40 nM | NC[C@@H](Cc1ccccc1)NC(=O)c1cc(Br)c(-c2ccnc3[nH]ccc23)s1 | 4500 nM | 2700 nM | 1900 nM | –
3 nM | 780 nM | – | – | CNCC(NC(=O)c1cc(Br)c(-c2ccnc3[nH]ccc23)s1)c1ccccc1 (stereo unspecified) | – | – | – | –
8 nM | 500 nM | 20 nM | 20 nM | NCC(NC(=O)c1cc(Br)c(-c2ccnc3[nH]ccc23)s1)c1ccccc1 (racemic) | 4000 nM | 750 nM | 1200 nM | Cmax [4]: 1800 ng/mL; clearance [5]: 16.7 mL/min/kg; half-life [6]: 3.6 h; AUC(0-t) at 24 h [16]: 3250 ng·h/mL; Cmax [8]: 550 ng/mL; half-life [17]: 4.1 h; AUC(0-t) at 24 h [18]: 3400 ng·h/mL; bioavailability [19]: 32%

From ChEMBL document CHEMBL1153968, “Discovery of 5-pyrrolopyridinyl-2-thiophenecarboxamides as potent AKT kinase inhibitors” (Bioorg Med Chem Lett, 2009)
